From ChEMBL document CHEMBL3596173, “Structural Requirements for CNS Active Opioid Glycopeptides” (J Med Chem, 2015)
Non-standard residues stand in square brackets, D forms with d. Residues, ends and D or L forms follow the SMILES beside them. *: point of attachment. X1 = OC[C@H]1O[C@@H](O[C@H]2[C@H](O)[C@@H](O)[C@H](*)O[C@@H]2CO)[C@H](O)[C@@H](O)[C@@H]1O; Aib = CC(C)(N)C(=O)O; GABA = NCCCC(=O)O

What was measured:
[1] = target: Delta-type opioid receptor (Homo sapiens, UniProt P41143); test: Displacement of [3H]-naltrindole from human delta opioid receptor expressed in CHO cells after 3 hrs by scintillation counting analysis; type: cell-based
Outline: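 Binding used CHO-cell membranes bearing human δ receptor and 0.2 nM (final) [3H]naltrindole, incubated 3 h at 25 °C in 50 mM Tris-HCl pH 7.5. Nonspecific binding was defined with 100 μM naloxone. Samples were glass-fiber filtered, washed with cold buffer and scintillation counted. IC50 came from a log-probit least-squares fit and was converted to Ki as IC50/(1+S).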

Mu-type opioid receptor = Mu-type opioid receptor (Homo sapiens, UniProt P35372); test: Displacement of [3H]-DAMGO from human mu opioid receptor expressed in CHO cells after 60 mins by scintillation counting analysis; type: cell-based
Outline: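 Membranes from CHO cells stably expressing human μ receptor were incubated with 0.25 nM (final) [3H]DAMGO in 50 mM Tris-HCl pH 7.5 for 60 min at 25 °C. Bound radioligand was separated by glass-fiber filtration with cold buffer washes and counted by scintillation. IC50 came from a least-squares log-probit fit, and Ki from IC50/(1+S).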

[2] = target: Kappa-type opioid receptor (Homo sapiens, UniProt P41145); test: Displacement of [3H]-U69593 from human kappa opioid receptor expressed in CHO cells after 60 mins by scintillation counting analysis; type: cell-based
Outline: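 Human κ receptor stably expressed in CHO cells was used as a membrane prep. It was incubated with 1 nM (final) [3H]U69,593 for 60 min at 25 °C in 50 mM Tris-HCl pH 7.5, with 10 μM naloxone defining nonspecific binding. Samples were filtered through glass-fiber filters presoaked ≥30 min in 0.1% polyethylenimine, washed cold and scintillation counted. Ki was derived from a log-probit IC50 via IC50/(1+S).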

Mus musculus [3] = test: Antinociceptive activity in icv dosed CD-1 mouse by 55 degC warm water tail-flick test; type: functional
Outline: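 Male CD-1 mice (27−30 g), 8−10 per group. Compound in distilled water, given icv under light ether anaesthesia, 2 mm caudal and 2 mm lateral from bregma. 55 °C warm-water tail-flick: baseline latency taken first, and mice not responding within 5 s excluded. Retested at various times after dosing. %Antinociception = 100(test − control latency)/(10 − control latency). A50 doses derived.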

Mus musculus [4] = test: Antinociceptive activity in iv dosed CD-1 mouse by 55 degC warm water tail-flick test; type: functional
Outline: (§1)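 Male CD-1 mice (27−30 g), 8−10 per group. Compound in 0.9% saline, injected into the tail vein at 0.1 mL/10 g after the vein was dilated in 40 °C water. Tail immersion in 55 °C water, with baseline latency first and 5 s non-responders excluded. Tested at intervals post-dose. %Antinociception = 100(test − control latency)/(10 − control latency). A50 values obtained.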

Mus musculus [5] = test: Antinociceptive activity in iv dosed CD-1 mouse assessed as time duration of activity by 55 degC warm water tail-flick test; type: functional; outline: as §1
Mus musculus [6] = test: Antinociceptive activity in icv dosed ICR mouse by 55 degC warm water tail-flick test; type: functional
Mus musculus [7] = test: Antinociceptive activity in iv dosed ICR mouse by 55 degC warm water tail-flick test; type: functional

Chain of Mu-type opioid receptor (P35372 whole entry): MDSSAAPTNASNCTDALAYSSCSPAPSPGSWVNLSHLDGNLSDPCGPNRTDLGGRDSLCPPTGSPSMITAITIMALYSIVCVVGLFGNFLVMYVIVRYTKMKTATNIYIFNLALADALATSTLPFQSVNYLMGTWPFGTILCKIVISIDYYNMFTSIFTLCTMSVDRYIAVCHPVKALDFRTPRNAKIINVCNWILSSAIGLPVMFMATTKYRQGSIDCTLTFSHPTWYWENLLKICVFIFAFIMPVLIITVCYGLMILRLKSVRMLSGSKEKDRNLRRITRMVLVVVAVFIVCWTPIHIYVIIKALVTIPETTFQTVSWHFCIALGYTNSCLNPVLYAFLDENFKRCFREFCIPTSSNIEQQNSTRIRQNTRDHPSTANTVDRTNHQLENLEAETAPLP
Chain of Kappa-type opioid receptor (P41145 whole entry): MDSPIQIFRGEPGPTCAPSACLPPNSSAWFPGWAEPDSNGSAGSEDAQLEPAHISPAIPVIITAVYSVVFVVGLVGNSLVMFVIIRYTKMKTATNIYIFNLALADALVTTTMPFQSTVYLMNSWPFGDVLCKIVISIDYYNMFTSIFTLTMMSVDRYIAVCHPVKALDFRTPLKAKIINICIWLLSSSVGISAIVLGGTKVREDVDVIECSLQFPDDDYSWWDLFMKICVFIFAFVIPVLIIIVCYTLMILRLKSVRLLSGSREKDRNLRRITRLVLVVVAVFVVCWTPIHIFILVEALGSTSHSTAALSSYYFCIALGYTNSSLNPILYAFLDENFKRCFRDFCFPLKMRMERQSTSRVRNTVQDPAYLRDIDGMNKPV
Chain of Delta-type opioid receptor (P41143 whole entry): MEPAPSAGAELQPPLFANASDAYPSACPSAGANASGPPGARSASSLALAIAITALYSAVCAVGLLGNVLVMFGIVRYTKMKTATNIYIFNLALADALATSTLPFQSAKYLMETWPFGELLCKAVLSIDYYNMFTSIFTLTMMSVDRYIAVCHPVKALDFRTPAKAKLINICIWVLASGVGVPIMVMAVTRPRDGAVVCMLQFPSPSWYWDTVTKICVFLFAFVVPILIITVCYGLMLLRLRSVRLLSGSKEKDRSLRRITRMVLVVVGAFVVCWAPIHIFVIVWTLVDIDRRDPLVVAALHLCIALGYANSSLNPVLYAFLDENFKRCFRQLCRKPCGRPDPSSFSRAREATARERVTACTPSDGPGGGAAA

Row | SMILES | Ki [1] | Ki (Mu-type opioid receptor) | Ki [2] | A50 (Mus musculus [3]) | A50 (Mus musculus [4]) | Time (Mus musculus [5]) | A50 (Mus musculus [6]) | A50 (Mus musculus [7])
1 | CC(C)C[C@H](NC(=O)[C@H](CO[C@@H]1O[C@H](CO)[C@@H](O[C@@H]2O[C@H](CO)[C@@H](O)[C@H](O)[C@H]2O)[C@H](O)[C@H]1O)NC(=O)[C@H](CCCCN)NC(=O)[C@H](CC(C)C)NC(=O)[C@H](C)NC(=O)[C@H](CCCCN)NC(=O)[C@H](CCC(=O)O)NC(=O)C(C)(C)NC(=O)[C@H](CC(C)C)NC(=O)[C@H](CC(N)=O)NC(=O)CCCNC(=O)[C@H](CC(C)C)NC(=O)[C@H](Cc1ccccc1)NC(=O)CNC(=O)[C@@H](NC(=O)[C@@H](N)Cc1ccc(O)cc1)[C@@H](C)O)C(N)=O (H-YTGFL[GABA]NL[Aib]EKALKS(X1)L-NH2) | 17 nM | 13 nM | 52 nM | 0.165 nmol | 1.13 µmol/kg | 180 min |  | 
2 | CC(C)C[C@H](NC(=O)[C@H](Cc1ccccc1)NC(=O)CNC(=O)[C@@H](NC(=O)[C@@H](N)Cc1ccc(O)cc1)[C@@H](C)O)C(=O)N[C@@H](CO[C@@H]1O[C@H](CO)[C@@H](O[C@@H]2O[C@H](CO)[C@@H](O)[C@H](O)[C@H]2O)[C@H](O)[C@H]1O)C(N)=O (H-YTGFLS(X1)-NH2) | 9.2 nM | 5 nM | 42 nM |  |  |  | 0.018 nmol | 4.07 µmol/kg
